Assay results reported in ChEMBL document CHEMBL4715736, “Identification of anticancer agents based on the thieno[2,3-b]pyridine and 1H-pyrazole molecular scaffolds” (2016).

Columns and labels:
Assay type in all cases: functional
[1] = system: A549; assay: Growth inhibition of human A549/ATCC cells assessed as cell growth at 0.01 uM incubated for 48 hrs by sulforhodamine B assay relative to control; details: read-out: Activity
In short: (§1)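 NCI Developmental Therapeutics Program NCI60 panel. Compounds that were active in the 10 µM one-dose screen went on to dose–response testing. Growth at each concentration is expressed relative to untreated control (100%). GI50 (concentration giving 50% of maximal inhibition of proliferation) and TGI (concentration giving total growth inhibition) were derived from the curves.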

[2] = system: HOP-62; assay: Growth inhibition of human HOP-62 cells assessed as cell growth at 0.01 uM incubated for 48 hrs by sulforhodamine B assay relative to control; details: read-out: Activity
[3] = system: COLO 205; assay: Growth inhibition of human COLO 205 cells assessed as cell growth at 0.01 uM incubated for 48 hrs by sulforhodamine B assay relative to control; details: read-out: Activity; in short: as §1
[4] = system: SW-620; assay: Growth inhibition of human SW-620 cells assessed as cell growth at 0.01 uM incubated for 48 hrs by sulforhodamine B assay relative to control; details: read-out: Activity
[5] = system: U-251; assay: Growth inhibition of human U-251 cells assessed as cell growth at 0.01 uM incubated for 48 hrs by sulforhodamine B assay relative to control; details: read-out: Activity
[6] = system: LOX IMVI; assay: Growth inhibition of human LOX IMVI cells assessed as cell growth at 0.01 uM incubated for 48 hrs by sulforhodamine B assay relative to control; details: read-out: Activity
[7] = system: NCI/ADR-RES; assay: Growth inhibition of human NCI/ADR-RES cells assessed as cell growth at 0.01 uM incubated for 48 hrs by sulforhodamine B assay relative to control; details: read-out: Activity
[8] = system: SK-OV-3; assay: Growth inhibition of human SK-OV-3 cells assessed as cell growth at 0.01 uM incubated for 48 hrs by sulforhodamine B assay relative to control; details: read-out: Activity
[9] = system: DU-145; assay: Growth inhibition of human DU-145 cells assessed as cell growth at 0.01 uM incubated for 48 hrs by sulforhodamine B assay relative to control; details: read-out: Activity; in short: as §1
[10] = system: BT-549; assay: Growth inhibition of human BT-549 cells assessed as cell growth at 0.01 uM incubated for 48 hrs by sulforhodamine B assay relative to control; details: read-out: Activity
[11] = system: RPMI-8226; assay: Growth inhibition of human RPMI-8226 cells assessed as cell growth at 0.1 uM incubated for 48 hrs by sulforhodamine B assay relative to control; details: read-out: Activity
[12] = system: SW-620; assay: Growth inhibition of human SW-620 cells assessed as cell growth at 0.1 uM incubated for 48 hrs by sulforhodamine B assay relative to control; details: read-out: Activity
[13] = system: 786-0; assay: Growth inhibition of human 786-0 cells assessed as cell growth at 0.1 uM incubated for 48 hrs by sulforhodamine B assay relative to control; details: read-out: Activity; in short: as §1
[14] = system: TK-10; assay: Growth inhibition of human TK-10 cells assessed as cell growth at 0.1 uM incubated for 48 hrs by sulforhodamine B assay relative to control; details: read-out: Activity
[15] = system: K562; assay: Growth inhibition of human K562 cells assessed as cell growth at 1 uM incubated for 48 hrs by sulforhodamine B assay relative to control; details: read-out: Activity
[16] = system: NCI-H322M; assay: Growth inhibition of human NCI-H322M cells assessed as cell growth at 1 uM incubated for 48 hrs by sulforhodamine B assay relative to control; details: read-out: Activity
[17] = system: NCI-H460; assay: Growth inhibition of human NCI-H460 cells assessed as cell growth at 1 uM incubated for 48 hrs by sulforhodamine B assay relative to control; details: read-out: Activity
[18] = system: NCI/ADR-RES; assay: Growth inhibition of human NCI/ADR-RES cells assessed as cell growth at 1 uM incubated for 48 hrs by sulforhodamine B assay relative to control; details: read-out: Activity
[19] = system: TK-10; assay: Growth inhibition of human TK-10 cells assessed as cell growth at 1 uM incubated for 48 hrs by sulforhodamine B assay relative to control; details: read-out: Activity
[20] = system: NCI-H226; assay: Growth inhibition of human NCI-H226 cells assessed as cell growth at 100 uM incubated for 48 hrs by sulforhodamine B assay relative to control; details: read-out: Activity
[21] = system: SF-295; assay: Growth inhibition of human SF-295 cells assessed as cell growth at 100 uM incubated for 48 hrs by sulforhodamine B assay relative to control; details: read-out: Activity
[22] = system: MDA-MB-435; assay: Growth inhibition of human MDA-MB-435 cells assessed as cell growth at 100 uM incubated for 48 hrs by sulforhodamine B assay relative to control; details: read-out: Activity
[23] = system: SK-MEL-2; assay: Growth inhibition of human SK-MEL-2 cells assessed as cell growth at 100 uM incubated for 48 hrs by sulforhodamine B assay relative to control; details: read-out: Activity
[24] = system: IGROV-1; assay: Growth inhibition of human IGROV-1 cells assessed as cell growth at 100 uM incubated for 48 hrs by sulforhodamine B assay relative to control; details: read-out: Activity
[25] = system: NCI/ADR-RES; assay: Growth inhibition of human NCI/ADR-RES cells assessed as cell growth at 100 uM incubated for 48 hrs by sulforhodamine B assay relative to control; details: read-out: Activity
[26] = system: SN12C; assay: Growth inhibition of human SN12C cells assessed as cell growth at 100 uM incubated for 48 hrs by sulforhodamine B assay relative to control; details: read-out: Activity
[27] = system: NCI-H226; assay: Growth inhibition of human NCI-H226 cells incubated for 48 hrs by sulforhodamine B assay
In short: (§2)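 NCI60 panel at the NCI Developmental Therapeutics Program. Only compounds active in the 10 µM screen went to dose-response testing. GI50, the concentration giving 50% of maximal inhibition of proliferation, and TGI, the concentration giving total growth inhibition, were derived from the dose-response curves.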

[28] = system: SF-539; assay: Growth inhibition of human SF-539 cells incubated for 48 hrs by sulforhodamine B assay
In short: (§3)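 NCI DTP 60-line human tumour panel. Dose-response curves were run only for ligands active in the initial 10 µM screen. GI50 (concentration giving 50% of maximal inhibition of proliferation) and TGI (concentration giving total growth inhibition) were derived from these curves.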

[29] = system: SNB-75; assay: Growth inhibition of human SNB-75 cells incubated for 48 hrs by sulforhodamine B assay; in short: as §3
[30] = system: U-251; assay: Growth inhibition of human U-251 cells incubated for 48 hrs by sulforhodamine B assay; in short: as §3
[31] = system: SK-MEL-28; assay: Growth inhibition of human SK-MEL-28 cells incubated for 48 hrs by sulforhodamine B assay; in short: as §3
[32] = system: UO-31; assay: Growth inhibition of human UO-31 cells incubated for 48 hrs by sulforhodamine B assay; in short: as §3
[33] = system: MDA-MB-231; assay: Growth inhibition of human MDA-MB-231 cells incubated for 48 hrs by sulforhodamine B assay; in short: as §2
[34] = system: Hs-578T; assay: Growth inhibition of human Hs-578T cells incubated for 48 hrs by sulforhodamine B assay; in short: as §2
[35] = read-out: LC50 (the source's name)

Q: With `Cc1cccc(NC(=O)c2sc3nc4c(cc3c2N)C(=O)CCC4)c1` as the molecule, how does the growth at 0.01 µM [1] read?
A: Its growth at 0.01 µM is 92%.

Q: And the growth at 0.01 µM [2]?
A: The growth at 0.01 µM was 88%.

Q: And the growth at 0.01 µM [3]?
A: Its growth at 0.01 µM is 92%.

Q: And the growth at 0.01 µM [4]?
A: The growth at 0.01 µM was 94%.

Q: And the growth at 0.01 µM [5]?
A: The growth at 0.01 µM was 96%.

Q: What about the growth at 0.01 µM [6] of the same molecule?
A: Its growth at 0.01 µM is 97%.

Q: And the growth at 0.01 µM [7]?
A: Its growth at 0.01 µM is 98%.

Q: What about the growth at 0.01 µM [8] of the same molecule?
A: The growth at 0.01 µM was 90%.

Q: And the growth at 0.01 µM [9]?
A: Its growth at 0.01 µM is 102%.

Q: And the growth at 0.01 µM [10]?
A: Its growth at 0.01 µM is 87%.

Q: What about the growth at 0.1 µM [11] of the same molecule?
A: Its growth at 0.1 µM is 94%.

Q: And the growth at 0.1 µM [12]?
A: The growth at 0.1 µM was 60%.

Q: What about the growth at 0.1 µM [13] of the same molecule?
A: The growth at 0.1 µM was 80%.

Q: What about the growth at 0.1 µM [14] of the same molecule?
A: Its growth at 0.1 µM is 82%.

Q: And the growth at 1 µM [15]?
A: Its growth at 1 µM is 21%.

Q: What about the growth at 1 µM [16] of the same molecule?
A: The growth at 1 µM was 48%.

Q: And the growth at 1 µM [17]?
A: Its growth at 1 µM is 8%.

Q: And the growth at 1 µM [18]?
A: The growth at 1 µM was 15%.

Q: What about the growth at 1 µM [19] of the same molecule?
A: Its growth at 1 µM is 45%.

Q: What about the growth at 100 µM [20] of the same molecule?
A: The growth at 100 µM was -15%.

Q: And the growth at 100 µM [21]?
A: The growth at 100 µM was 7%.

Q: And the growth at 100 µM [22]?
A: Its growth at 100 µM is -64%.

Q: What about the growth at 100 µM [23] of the same molecule?
A: The growth at 100 µM was -74%.

Q: And the growth at 100 µM [24]?
A: Its growth at 100 µM is -4%.

Q: And the growth at 100 µM [25]?
A: The growth at 100 µM was -3%.

Q: And the growth at 100 µM [26]?
A: The growth at 100 µM was -33%.

Q: And the GI50 [27]?
A: The GI50 was 1.09 µM.

Q: What about the TGI [27] of the same molecule?
A: The TGI was > 100 µM.

Q: And the CC50 [27, 35]?
A: The CC50 was > 100 µM.

Q: What about the GI50 [28] of the same molecule?
A: Its GI50 is 0.167 µM.

Q: And the TGI [28]?
A: The TGI was 0.462 µM.

Q: What about the CC50 [28, 35] of the same molecule?
A: The CC50 was ≥ 100 µM.

Q: What about the GI50 [29] of the same molecule?
A: Its GI50 is 0.23 µM.

Q: And the LC50 [29]?
A: Its LC50 is > 100 µM.

Q: And the TGI [29]?
A: Its TGI is ≥ 100 µM.

Q: What about the GI50 [30] of the same molecule?
A: The GI50 was 0.261 µM.

Q: What about the LC50 (concentration killing 50% of cells) [30] of the same molecule?
A: The LC50 (concentration killing 50% of cells) was ≥ 100 µM.

Q: What about the TGI [30] of the same molecule?
A: The TGI was ≥ 100 µM.

Q: And the GI50 [31]?
A: The GI50 was 0.0308 µM.

Q: What about the LC50 [31] of the same molecule?
A: The LC50 was > 100 µM.

Q: What about the TGI [31] of the same molecule?
A: The TGI was ≥ 100 µM.

Q: What about the TGI [32] of the same molecule?
A: The TGI was ≥ 100 µM.

Q: And the CC50 [32, 35]?
A: Its CC50 is > 100 µM.

Q: What about the GI50 [33] of the same molecule?
A: The GI50 was 0.559 µM.

Q: What about the TGI [33] of the same molecule?
A: Its TGI is ≥ 100 µM.

Q: What about the CC50 [33, 35] of the same molecule?
A: The CC50 was > 100 µM.

Q: What about the GI50 [34] of the same molecule?
A: The GI50 was 0.256 µM.

Q: And the TGI [34]?
A: The TGI was 40.9 µM.

Q: What about the CC50 [34, 35] of the same molecule?
A: Its CC50 is > 100 µM.
